Measurements from different studies.
Lines come from different studies, so protocols differ.

For CC(C)(Nc1nc(-c2ccccn2)nc2ccccc12)c1ccccn1, the AUC(0-t) was 1450 ng·h/mL (female BALB/c mouse; plasma; intravenous; 1 mg/kg).
The AUC(0-t) of CNCCN(C)c1cc(C#N)cc(CCc2cc(C)cc(N)n2)c1 is reported as 162 ng·h/mL (male BALB/c mouse; plasma; oral; 10 mg/kg).
With CN1CCN(C(=O)c2cc3c(Nc4ccc(OC(F)(F)F)cc4)ncnc3s2)CC1 the AUC(0-t) was 2410 ng·h/mL (male BALB/c mouse; plasma; oral; 20 mg/kg).
For CCc1cc(OC)c2nccc(N3CCc4c(cc(Cn5ccnc5)cc4-c4cn(C)nc4C(F)(F)F)C3=O)c2c1, the AUC(0-t) was 106000 ng·h/mL (male CD-1 mouse; plasma; oral; 50 mg/kg).
CN1CCN(CC2CCN(c3nccc4[nH]c(-c5cc(F)cc(F)c5)nc34)CC2)CC1 gave an AUC(0-t) of 2.42 µM·h (mouse; blood; intravenous; 2 mg/kg).
With CN1CCN(C(=O)CN[C@@H]2C[C@H]2c2ccc(OCc3ccccc3)cc2)CC1 the AUC(0-t) was 1660 ng·h/mL (mouse; plasma; intraperitoneal; 10 mg/kg).
Cc1c2c(n(-c3ccc(Cl)cc3Cl)c1-c1ccc(OS(=O)(=O)CCC(F)(F)F)cc1)CCN(N1CCCCC1)C2=O has an AUC(0-t) of 3.6 µM·h (mouse; plasma; oral; 6 µmol/kg; single dose).
With CCOC(=O)c1sc(Nc2ncccn2)nc1-c1ccccn1 the AUC(0-t) was 195 ng·h/mL (male CD-1 mouse; plasma; oral; 10 mg/kg).
The AUC(0-t) of CC[C@H](C)[C@@H]1NC(=O)[C@@](C)(NC(=O)[C@H](CCCNC(=N)N)NC(=O)[C@H](CC(C)C)NC(=O)[C@@H](NC(=O)[C@H](CCC(N)=O)NC(=O)[C@H](CC(C)C)NC(C)=O)[C@@H](C)O)CCCC=CCCC[C@@](C)(C(=O)N[C@@H](CC(C)C)C(=O)N[C@@H](Cc2ccc3ccccc3c2)C(N)=O)NC(=O)[C@H](CCCNC(=N)N)NC(=O)[C@H](CCC(N)=O)NC1=O is reported as 124000 ng·h/mL (male BALB/c mouse; plasma; intravenous; 5 mg/kg).
Fc1ccc(-c2nc3c(N4CCC(CN5CCOCC5)CC4)nccc3[nH]2)cc1F gave an AUC(0-t) of 4.17 µM·h (mouse; blood; intravenous; 2 mg/kg).
For CCc1cc(C(=O)NC)c2nccc(N3CCc4c(cc(Cn5ccnc5)cc4-c4cn(C)nc4C(F)(F)F)C3=O)c2c1, the AUC(0-t) was 4180 ng·h/mL (male CD-1 mouse; plasma; intravenous; 3 mg/kg).
The AUC(0-t) of O=S(=O)(c1ccc(-c2ccc3nccc(Nc4ccncn4)c3c2)cc1)N1CCOCC1 is reported as 9510 ng·h/mL (female BALB/c mouse; plasma; intraperitoneal; 10 mg/kg).
Cc1nc2ccc(F)cc2n1-c1nc(N)c(F)c(Nc2ccc(C(F)(F)F)cc2)n1 gave an AUC(0-t) of 19300 ng·h/mL (nude mouse; plasma; oral; 10 mg/kg).
With COc1nc(-c2cc(C)c(N[C@@H](C)c3cc(F)cc(F)c3)nn2)ccc1-n1cnc(C)c1 the AUC(0-t) was 9560 ng·h/mL (male CD-1 mouse; plasma; oral; 5 mg/kg; single dose).
With COc1ccc(C(O)COc2ccc(-c3csc(-c4ccc(OCC(O)c5ccc(OC)c(OC)c5)cc4)n3)cc2)cc1OC (stereo not shown) the AUC(0-t) was 10000 ng·h/mL (C57BL/6 mouse; plasma; oral; 10 mg/kg).
The AUC(0-t) of CN1CCC[C@H](CN2c3ccccc3Sc3ccccc32)C1.O=C(O)CCC(=O)O is reported as 8750 ng·h/mL (mouse; plasma; oral; 64 mg/kg; single dose).
With COc1cc(OC)c2nccc(N3CCc4c(cc(Cn5ccnc5)cc4-c4cn(C)nc4C(F)(F)F)C3=O)c2c1 the AUC(0-t) was 60600 ng·h/mL (male CD-1 mouse; plasma; oral; 50 mg/kg).
CCOc1ccc(Cc2cc([C@@H]3O[C@H](CO)[C@@H](O)[C@H](O)[C@H]3O)ccc2Cl)cc1 has an AUC(0-t) of 457 ng·h/mL (male C57BL/6 mouse; plasma; oral; 1 mg/kg).
CSc1cc(Oc2ccnc3[nH]c(=O)cnc23)ccc1NC(=O)Nc1cc(C(C)(C)C)nn1-c1ccccc1 gave an AUC(0-t) of 95 µM·h (BALB/c mouse; plasma; intravenous; 2 mg/kg).
